Tests used:
[1] = molecular target: T1, ATP-dependent translocase ABCB1 (Homo sapiens, UniProt P08183); test: Inhibition of human MDR1 transfected in mouse L5178Y cells assessed as fluorescence activity ratio at 4 ug/ml after 10 mins by rhodamine 123 dye based fluorescence analysis; type: cell-based
[2] = molecular target: T1, ATP-dependent translocase ABCB1; test: Inhibition of human MDR1 transfected in mouse L5178Y cells assessed as fluorescence activity ratio at 40 ug/ml after 10 mins by rhodamine 123 dye based fluorescence analysis; type: cell-based
[3] = molecular target: T1, ATP-dependent translocase ABCB1; test: Ratio of human MDR1 modulation transfected in mouse L5178Y cells at 40 ug/ml to human MDR1 modulation transfected in mouse L5178Y cells at 4 ug/ml; type: cell-based
[4] = Cytotoxicity against human HSC2 cells after 48 hrs by MTT assay; type: functional; details: HSC-2, 48 h, pooled result: one value given for 3 cell lines, strains, targets or settings
Procedure, shortened: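 Compounds were incubated with cells at 37 °C for 48 hr. HSC-2 and HSC-4 squamous carcinoma cells were grown in supplemented DMEM, and viability was read by MTT. HL-60 promyelocytic leukemia cells were grown in supplemented RPMI1640, and viability was read by trypan blue exclusion. CC50 is the concentration killing 50% of cells, reported as an average.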

[5] = molecular target: T1, ATP-dependent translocase ABCB1; test: Potency index, ratio of compound activity to verapamil hydrochloride activity for human MDR1 modulation transfected in mouse L5178Y cells at 4 ug/ml; type: cell-based

T1 sequence (P08183 whole entry): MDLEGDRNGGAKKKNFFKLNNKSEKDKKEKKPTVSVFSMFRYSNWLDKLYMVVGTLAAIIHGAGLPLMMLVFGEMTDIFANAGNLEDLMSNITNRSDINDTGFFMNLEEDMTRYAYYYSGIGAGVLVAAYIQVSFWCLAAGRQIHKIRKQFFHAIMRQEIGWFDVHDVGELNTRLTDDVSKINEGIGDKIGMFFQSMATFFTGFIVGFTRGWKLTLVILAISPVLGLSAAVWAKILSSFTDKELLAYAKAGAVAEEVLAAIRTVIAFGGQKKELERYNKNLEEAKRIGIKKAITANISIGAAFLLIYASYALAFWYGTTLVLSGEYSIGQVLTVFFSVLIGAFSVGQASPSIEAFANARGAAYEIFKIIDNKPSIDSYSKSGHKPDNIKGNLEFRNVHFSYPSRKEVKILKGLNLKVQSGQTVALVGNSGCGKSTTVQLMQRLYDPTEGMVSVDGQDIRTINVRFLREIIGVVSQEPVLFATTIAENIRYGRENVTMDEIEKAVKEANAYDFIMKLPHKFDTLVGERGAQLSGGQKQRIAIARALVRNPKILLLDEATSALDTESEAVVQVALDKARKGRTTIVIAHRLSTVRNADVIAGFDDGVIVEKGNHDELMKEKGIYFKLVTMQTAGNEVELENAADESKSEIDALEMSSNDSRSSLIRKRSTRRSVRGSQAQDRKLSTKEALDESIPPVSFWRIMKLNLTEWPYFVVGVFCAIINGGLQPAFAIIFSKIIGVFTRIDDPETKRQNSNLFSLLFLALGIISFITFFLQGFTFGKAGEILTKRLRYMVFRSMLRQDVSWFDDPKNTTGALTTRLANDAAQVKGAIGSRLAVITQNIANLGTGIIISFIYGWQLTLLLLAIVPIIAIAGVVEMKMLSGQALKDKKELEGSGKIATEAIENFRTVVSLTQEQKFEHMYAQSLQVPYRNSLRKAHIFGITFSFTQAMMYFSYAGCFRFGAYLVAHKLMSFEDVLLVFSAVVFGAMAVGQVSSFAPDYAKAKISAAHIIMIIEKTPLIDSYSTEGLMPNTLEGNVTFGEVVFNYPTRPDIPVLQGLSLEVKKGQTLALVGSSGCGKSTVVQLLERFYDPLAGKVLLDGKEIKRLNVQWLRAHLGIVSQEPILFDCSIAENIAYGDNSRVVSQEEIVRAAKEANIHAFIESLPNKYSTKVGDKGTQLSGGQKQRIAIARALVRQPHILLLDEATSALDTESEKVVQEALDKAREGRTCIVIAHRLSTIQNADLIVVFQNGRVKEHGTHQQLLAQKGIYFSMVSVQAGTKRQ

Structure (SMILES) | Ratio [1] | Ratio [2] | Ratio [3] | Ratio [5] | CC50 [4] [µM]
O=C1/C(=C/c2ccc([N+](=O)[O-])cc2)CN(C(=O)CCSCCO)C/C1=C\c1ccc([N+](=O)[O-])cc1 | 8.86 | 20 | 2.26 |  | 0.39
Cc1ccc(/C=C2\CN(C(=O)CCSCCO)C/C(=C\c3ccc(C)cc3)C2=O)cc1 | 55.4 | 44.4 | 0.8 |  | 1.56
O=C1/C(=C/c2ccccc2)CN(C(=O)CCSCCO)C/C1=C\c1ccccc1 | 4.71 | 42.4 | 9 |  | 1.53
N[C@@H](Cc1ccc(N(CCCl)CCCl)cc1)C(=O)O |  |  |  |  | 14
O=C1/C(=C/c2ccccc2)CN(C(=O)CCSCCS(=O)(=O)O)C/C1=C\c1ccccc1 | 1.14 | 1.2 | 1.05 |  | 154
COc1ccc(/C=C2\CN(C(=O)CCSCCS)C/C(=C\c3ccc(OC)cc3)C2=O)cc1 | 18.9 | 126 | 6.67 |  | 3.37
O=C1/C(=C/c2ccc([N+](=O)[O-])cc2)CN(C(=O)CCSCCS(=O)(=O)O)C/C1=C\c1ccc([N+](=O)[O-])cc1 | 1.14 | 1.71 | 1.5 |  | 4.73
COc1ccc(/C=C2\CN(C(=O)CCSCCO)C/C(=C\c3ccc(OC)cc3)C2=O)cc1 | 37.1 | 85.1 | 2.29 | 9 | 2.67

Continued, in another order:

Ratio [1] | Ratio [2] | Ratio [3] | Ratio [5] | Structure (SMILES) | CC50 [4] [µM]
1.14 | 1.71 | 1.5 |  | O=C1/C(=C/c2ccc(Cl)cc2)CN(C(=O)CCSCCS(=O)(=O)O)C/C1=C\c1ccc(Cl)cc1 | 29.7
49.2 | 45 | 0.92 |  | O=C1/C(=C/c2ccc(Cl)cc2)CN(C(=O)CCSCCO)C/C1=C\c1ccc(Cl)cc1 | 0.66
1.27 | 3.23 | 2.54 |  | COc1ccc(/C=C2\CN(C(=O)CCSCCS(=O)(=O)O)C/C(=C\c3ccc(OC)cc3)C2=O)cc1 | 91.7
1.2 | 1.6 | 1.33 |  | Cc1ccc(/C=C2\CN(C(=O)CCSCCS(=O)(=O)O)C/C(=C\c3ccc(C)cc3)C2=O)cc1 | 126
